Bioassay records from PubChem BioAssay.
MrgX1 ag – human MrgX1 receptor agonism, primary screen; Q96LB2; AID 588627; MrgX1-HEK293 cells, Fluo-4 calcium fluorescence, agonist mode; hits give high values; B-score at 10 µM; 0.44% of 310,000 active;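 active = calcium response B-score plate-corrected fluorescence ratio at least 3 library SD, with starting fluorescence B-score inside 5 SD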
Target sequence (Q96LB2 whole entry, looked up): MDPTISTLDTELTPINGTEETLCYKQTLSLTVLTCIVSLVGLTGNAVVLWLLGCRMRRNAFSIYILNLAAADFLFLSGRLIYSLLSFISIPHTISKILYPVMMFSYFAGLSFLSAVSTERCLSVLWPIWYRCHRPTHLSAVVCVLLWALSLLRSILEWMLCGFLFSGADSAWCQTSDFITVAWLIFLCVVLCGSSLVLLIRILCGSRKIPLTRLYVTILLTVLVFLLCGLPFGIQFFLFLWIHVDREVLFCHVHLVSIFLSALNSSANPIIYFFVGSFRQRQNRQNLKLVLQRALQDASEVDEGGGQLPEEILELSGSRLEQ
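System – MrgX1-expressing HEK293 cells · Incubation – cells plated overnight, dye loaded 0.5 h 37 °C, 0.5 h room temperature · Technique – kinetic Fluo-4 NW fluorescence of intracellular calcium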
RGS4 pot – potentiators or activators of RGS4; HEK293 M3R/inducible RGS4, carbachol calcium flux Fluo4; hits give low values; B-score at 10 µM; 0.92% of 310,000 active; AID 463111;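 active = B-score of the integrated calcium signal more than 4 SD below the library mean, with starting fluorescence not abnormally high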;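 note: negative B-score means reduced calcium response which marks RGS4 activation or potentiation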
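Reagent: ECmax carbachol challenge; Test system: M3R-expressing HEK293 line, RGS4 induced by doxycycline; Schedule: overnight RGS4 induction, 30 min dye load 37 °C, 20 min compound RT; Detection: calcium dye Fluo4 fluorescence; Read-out: Agonist-evoked peak-minus-minimum fluorescence over baseline, integrated ratio, B score.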
MrgX1 allo act – human MrgX1 positive allosteric modulation, primary screen; Q96LB2; 0.63% of 310,000 active; MrgX1-HEK293, Fluo-4 calcium flux, FDSS; hits give high values; AID 588675; B-score at 10 µM;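 active = plate-corrected calcium response at least 3 library SD above typical, normal starting fluorescence, not activating the receptor alone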;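 note: compound read alongside a low EC10 to EC30 dose of BAM8-22 agonist; peak minus trough fluorescence over baseline measured at the second addition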
RGS4 inh – human RGS4 inhibition | P49798 | HEK293 M3R/RGS4 inducible, Fluo-4 calcium flux; hits give high values; triggered by carbachol at its EC20 | B-score at 10 µM | 0.45% of 310,000 active | AID 463165;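 active = B-score, a plate-corrected calcium signal, over three deviations above library mean, with baseline fluorescence within five deviations of library mean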;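 note: RGS4 expression induced by doxycycline in cells with stable M3 receptor; B-score is computed from the integrated fluorescence ratio over baseline after carbachol; higher B-score means a larger calcium signal and so more RGS4 inhibition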
Target sequence (P49798 whole entry, looked up): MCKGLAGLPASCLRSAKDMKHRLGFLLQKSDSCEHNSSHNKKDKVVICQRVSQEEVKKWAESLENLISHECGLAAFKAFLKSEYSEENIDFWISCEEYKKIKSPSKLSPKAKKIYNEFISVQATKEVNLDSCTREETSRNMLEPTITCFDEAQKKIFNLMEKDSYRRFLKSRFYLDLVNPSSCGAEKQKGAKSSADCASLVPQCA
MrgX1 antagonist – antagonists of human MrgX1 receptor | Q96LB2 | MRGX1-HEK293 calcium flux, Fluo-4, BAM8-22 antagonism; hits give low values | B-score at 10 µM | 1.3% of 310,000 active;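 active = calcium-response B-score plate-corrected more than 3 library SD below zero, starting fluorescence within 5 deviations, no agonist response on first addition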;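 note: peak minus trough fluorescence over baseline after final BAM8-22 challenge near maximal dose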
MrgX1 antag conf – confirmation of human MrgX1 receptor antagonists; shares compounds with MrgX1 antagonist; AID 602420; 19% of 2,300 active; remaining BAM8-22 calcium response % of control (hits give low values), % at 10 µM; MrgX1-HEK293, BAM8-22 calcium flux, Fluo-4; hits give low values;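 active = remaining agonist calcium response no higher than 100% minus 3 SD of agonist-only control wells, with starting fluorescence near control levels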;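 note: agonist BAM8-22 given at a near maximal EC90 to ECmax level; peak minus minimum fluorescence divided by baseline after agonist addition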
HEK293 Ca flux – activity in parental HEK293 cells lacking MrgX1; shares compounds with MrgX1 antagonist; 2% of 4,000 active; AID 624111; Fluo-4 calcium fluorescence, FDSS; fluorescence ratio F(max-min)/F0 at 10 µM;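 active = duplicate-averaged calcium fluorescence ratio at least three times the standard deviation of buffer wells, a nonspecific response in parental cells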
HEK293 Ca counter – counter-screen for MrgX1 allosteric activators: effect in parental HEK293 cells | shares compounds with MrgX1 antagonist | parental HEK293 calcium flux, Fluo-4 fluorescence ratio; hits give high values | fluorescence ratio F(max-min)/F0 at 10 µM | 0.4% of 4,000 active;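 active = calcium fluorescence ratio, averaged over duplicates, at least 3 SD of the buffer-well ratio, meaning a nonspecific response in receptor-free cells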;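 note: untransfected parental HEK293 lacking MrgX1 used as counterscreen for MrgX1 allosteric activators; fluorescence change taken during the second addition on a kinetic imager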
HEK293 Ca cntr2 – MrgX1 activator counter-screen hit in parental HEK293 cells; 8.7% of 4,000 active; shares compounds with MrgX1 antagonist; fluorescence ratio F(max-min)/F0 at 10 µM; Fluo-4 calcium fluorescence (FDSS); hits give high values;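 active = calcium fluorescence ratio at least three times the spread of buffer wells, meaning a non-specific response in parental cells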
Hits are given with their value; i = inactive; nt = not tested or not shown. The list is not random: actives were taken first. Their share in the collection is about 3.5%.

SMILES	MrgX1 ag	RGS4 pot	MrgX1 allo act	RGS4 inh	MrgX1 antagonist	MrgX1 antag conf	HEK293 Ca flux	HEK293 Ca counter	HEK293 Ca cntr2
Cc1ccc(S(=O)(=O)Cn2nnnc2C(C(C)C)N2CCN(Cc3ccco3)CC2)cc1 (stereo not given)	i	i	i	i	-5.72	i	i	i	i
Cc1ccc(CC(=O)NCc2ccc(F)cc2)cc1	i	i	i	i	-5	i	i	i	i
COc1ccc(S(=O)(=O)N(C)C)cc1NC(=O)Cc1c[nH]c2ccccc12	i	i	i	i	i	nt	nt	nt	nt
O=C(CN(c1ccccn1)S(=O)(=O)c1ccc(F)cc1)Nc1ccc(F)cc1F	i	i	i	i	-5.6	i	i	i	i
CC(C)N(Cc1nccn1C)C(=O)CC1C(=O)NCCN1Cc1ccc(F)c(F)c1 (stereo not given)	i	i	i	i	-6.5	72%	i	i	i
C=CCN1C(=O)c2cccc3c(Br)ccc(c23)C1=O	i	i	i	i	-7.6	i	i	i	i
CN(CCO)c1c2c(nc3cc(-c4cccc(F)c4)nn13)CCCC2	i	i	i	i	-9.6	i	i	i	i
N#CCSc1nnc(C2CCCCC2)n1Cc1ccccc1	i	i	i	i	-7.1	i	i	i	i
CN(C)C1=NC[C@H](Cc2ccccc2)N1CCCC1CCCC1	i	nt	i	nt	-5.62	i	i	i	i
O=C(CCC(=O)NCc1ccccc1)NCc1ccccc1	i	i	i	i	i	nt	nt	nt	nt
CCCCNC(=O)N1CCOCCOCCN(C(=O)NCCCC)CCOCC1	i	i	i	i	-4.6	i	i	i	i
O=C(CCl)Nc1cc(-c2ccccc2)nn1-c1ccccc1	i	i	i	i	-5.3	i	i	i	57
CCn1c(Cc2ccccc2)nnc1SCC(=O)Nc1ccc(C)cc1	i	i	i	i	i	nt	nt	nt	nt
O=C(Nc1ccc2c(c1)OCO2)N1CCN(c2ccc(F)cc2)CC1	i	i	i	i	-4.7	83%	i	i	i
CCCOc1ccccc1C1CC(=O)NC(C)=C1C(=O)OCC(C)C (stereo not given)	i	i	i	i	i	nt	nt	nt	nt
Oc1ccc(Cl)cc1CNCC1CCCCC1	i	nt	i	nt	i	nt	nt	nt	nt
COc1cc(Nc2cccc[n+]2C)cc(OC)c1OC	i	i	i	i	i	nt	nt	nt	nt
O=C(NNC(=S)NC(=O)c1ccccc1[N+](=O)[O-])c1ccccc1O	i	i	i	i	i	nt	nt	nt	nt
O=C1/C(=C\c2ccc(Br)cc2)SC(=S)N1NS(=O)(=O)c1ccccc1	i	i	i	i	i	nt	nt	nt	nt
COc1ccc(/C=C/c2ccc3cccc(O)c3n2)c(OC)c1OC	i	i	i	i	i	nt	nt	nt	nt
CN(C)c1ccc(/C=N/NC(=O)CN(c2cccc(Cl)c2)S(C)(=O)=O)cc1Br	i	i	i	i	i	nt	nt	nt	nt
O=C(Nc1cccnc1)Nc1ccc(F)c(Cl)c1	i	i	i	i	-5.2	69%	i	i	i
COc1cccc(NC(=O)c2nnn(Cc3ccc(Br)cc3F)c2N)c1	i	i	i	i	i	nt	nt	nt	nt
CC(C)N1C[C@@]23C=C[C@@H](O2)C(C(=O)OCc2ccccc2)[C@H]3C1=O (stereo not given in full)	i	i	i	i	i	nt	nt	nt	nt
O=[N+]([O-])c1ccccc1N/N=C/c1c[nH]c2ccccc12	i	i	i	i	i	nt	nt	nt	nt
SMILES	MrgX1 ag	RGS4 pot	MrgX1 allo act	RGS4 inh	MrgX1 antagonist	MrgX1 antag conf	HEK293 Ca flux	HEK293 Ca counter	HEK293 Ca cntr2
O=C(CC(C(=O)O)c1ccc(Cl)cc1)c1ccc(Cl)c(Cl)c1 (stereo not given)	i	i	i	i	i	nt	nt	nt	nt
COc1ccc(NC(=O)CN2C(=O)NC(c3ccccc3)(c3ccccc3)C2=O)cc1OC	i	i	i	i	i	nt	nt	nt	nt
Cc1ccc(C)c(S(=O)(=O)C(C#N)c2nc3ccccc3nc2N2CC(C)OC(C)C2)c1 (stereo not given)	i	i	i	i	-7.42	81.4%	i	i	55.8
COc1ccccc1NC(=O)CCC(=O)OCc1ccc(Cl)cc1	i	i	i	i	-4.8	i	i	i	i
Cc1ccc2c(c1)N(C(=O)CCC(=O)NCCCN1CCC(Cc3ccccc3)CC1)CCO2	i	i	i	i	i	nt	nt	nt	nt
COc1cc(C)c(S(=O)(=O)NC2CC(C)(C)NC(C)(C)C2)cc1C	i	i	i	i	-8.3	i	i	i	i
CCOc1ccc(/C=C/C(=O)c2c(O)cc(C)oc2=O)cc1	i	i	i	i	i	nt	nt	nt	nt
O=C(Nc1cccnc1)c1cn(-c2ccccc2)nc1-c1cccs1	i	i	i	i	i	nt	nt	nt	nt
CCCc1cc(=O)[nH]c2nnc(SCC(=O)Nc3ccc4c(c3)OCCO4)n12	i	i	i	i	i	nt	nt	nt	nt
CCOC(=O)c1cnc2c(-c3ccccc3)cnn2c1C	i	i	i	i	-5	i	i	i	i
CCC(C)(C)n1nnnc1C(c1ccc2ncccc2c1)N1CCCC(C)C1 (stereo not given)	i	i	i	i	-6.3	i	i	i	i
O=C(O)c1ccc(N2N=C(c3ccccc3)CC2c2ccccc2)cc1 (stereo not given)	i	i	i	i	i	nt	nt	nt	nt
Cc1ccccc1OCCN(C#N)c1nc(N(C)C)nc(N(C)C)n1	i	i	i	i	-4.9	i	i	i	i
Cc1ccccc1SCC(=O)OCC(=O)Nc1sccc1C(N)=O	i	i	i	i	i	nt	nt	nt	nt
Nc1c(C(=O)NCc2ccco2)c2nc3ccccc3nc2n1CCc1ccccc1F	i	i	i	i	-7.5	i	i	i	i
COc1ccc(Nc2nc(NCCO)nc(N3CCCC3)n2)cc1	i	i	i	i	-5.52	i	i	i	i
COc1ccc(Nc2oc(-c3ccc(OC)cc3)nc2C#N)cc1	i	i	i	i	-5.77	i	i	i	i
Fc1ccc(CN2CCSCC2)cc1F	i	i	i	i	-4.54	i	i	i	i
CCn1c(SCC(=O)N2CCCCC2C)nnc1-c1ccco1 (stereo not given)	i	i	i	i	i	nt	nt	nt	nt
O=C(O)c1ccccc1S(=O)(=O)CC(=O)N1CCCCC1	i	i	i	i	i	nt	nt	nt	nt
Cc1cccc(OCC(=O)Nc2ccccc2N2CCCCC2)c1C	i	i	i	i	i	nt	nt	nt	nt
